The source of these data is ChEMBL document CHEMBL3108696, “Structure-activity relationships of chromone derivatives toward the mechanism of interaction with and inhibition of breast cancer resistance protein ABCG2” (J Med Chem, 2013).

Data set [1] has as its target T1, Broad substrate specificity ATP-binding cassette transporter ABCG2 (Homo sapiens, UniProt Q9UNQ0).
T1 sequence (Q9UNQ0 whole entry): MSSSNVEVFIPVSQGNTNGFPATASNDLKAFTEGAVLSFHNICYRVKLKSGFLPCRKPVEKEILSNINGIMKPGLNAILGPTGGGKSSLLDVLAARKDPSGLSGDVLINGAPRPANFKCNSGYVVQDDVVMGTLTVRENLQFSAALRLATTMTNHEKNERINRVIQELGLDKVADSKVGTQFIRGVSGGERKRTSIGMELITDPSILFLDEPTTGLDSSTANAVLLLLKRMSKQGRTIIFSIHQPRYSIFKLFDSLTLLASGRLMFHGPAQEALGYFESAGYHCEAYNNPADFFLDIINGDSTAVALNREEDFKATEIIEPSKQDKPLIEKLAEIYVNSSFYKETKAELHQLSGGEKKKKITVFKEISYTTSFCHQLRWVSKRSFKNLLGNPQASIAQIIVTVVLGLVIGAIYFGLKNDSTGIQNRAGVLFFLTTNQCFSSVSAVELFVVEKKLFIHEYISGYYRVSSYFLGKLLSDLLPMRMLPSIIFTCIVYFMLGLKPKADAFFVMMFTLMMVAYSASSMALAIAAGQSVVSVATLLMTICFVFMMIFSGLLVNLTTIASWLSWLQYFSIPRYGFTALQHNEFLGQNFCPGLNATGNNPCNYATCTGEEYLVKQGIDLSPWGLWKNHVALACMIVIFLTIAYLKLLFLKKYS
As to the kind of experiment: […] expressed in Sf9 insect cell membranes at 0.1 uM after 30 mins by colorimetric analysis relative to basal control in presence of sodium orthovanadate. The following applies: sf9, 0.5 h. An outline of the steps:
(§1)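 Basal vanadate-sensitive ATPase assay on cholesterol-loaded membranes from human ABCG2-expressing Sf9 cells (0.5 mg/mL; 10 μg/sample). Buffer: 50 mM Tris-HCl, 50 mM NaCl, pH 8.0, with azide, ouabain, DTT and EGTA, ± 0.33 mM orthovanadate. Compound at 2 μM, or substrates nilotinib 0.1 μM, quercetin 2 μM, prazosin 20 μM. ATP-Mg 3.9 mM, 30 min at 37 °C. Phosphate read by molybdate/ascorbate at 880 nm.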

The target of data set [2] is T1, Broad substrate specificity ATP-binding cassette transporter ABCG2. As to the kind of experiment: Inhibition of ABCG2-mediated mitoxantrone efflux in mitoxantrone-selected human H460 cells after 30 mins by flow cytometric analysis. In kind it is cell-based. In general terms: Flow cytometry measures light scatter and fluorescence of single cells or particles in a stream.

Data set [3] has the same target. Briefly: Inhibition of human ABCG2 expressed in Sf9 insect cell membranes assessed as inhibition of quercetin-stimulated ATPase activity after 30 mins by colorimetric analysis in presence of sodium orthovanadate. The conditions noted are these: for inhibition (INH): human, sf9, 0.5 h. In outline: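 Quercetin (2 μM)-stimulated vanadate-sensitive ATPase assay on cholesterol-loaded ABCG2 Sf9 membranes (10 μg/sample) in Tris/NaCl buffer, pH 8.0. Compound at 0.01, 0.03, 0.5 and 2 μM. ATP-Mg 3.9 mM, 30 min at 37 °C. Released phosphate read colorimetrically at 880 nm. IC50 estimated as 50% inhibition of initial activity; three independent experiments.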

Data set [4] deals with T2, ABCG2 (Homo sapiens, UniProt Q9UNQ0).
T2 sequence (Q9UNQ0 whole entry): T1 sequence (Q9UNQ0 whole entry)
Briefly: Inhibition of ABCG2 (unknown origin)-mediated pheophorbide A efflux expressed in HEK293 cells at 1 to 5 uM after 30 mins by flow cytometric analysis relative to control. In kind it is cell-based. The following applies: HEK293 cells expressing ABCG2, probe pheophorbide A, read-out: Imax. An outline of the steps: (§2)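 Cells seeded at 1.5 × 10^5 cells/well and grown 48 h were exposed to BODIPY-prazosin (0.2 μM) or pheophorbide A (2 μM) for 30 min at 37 °C with or without compound. After washing and trypsinization, intracellular fluorescence was read by flow cytometry (FL4, ≥10 000 events). Percent inhibition = (C−M)/(Cev−M)×100, where Cev is from ABCG2-negative control cells.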

Data set [5] has as its target T1, Broad substrate specificity ATP-binding cassette transporter ABCG2. Briefly: Inhibition of ABCG2 (unknown origin)-mediated mitoxantrone efflux expressed in HEK293 cells after 30 mins by flow cytometric analysis. Type of data set: cell-based.
For data set [6], the target named is Multidrug resistance-associated protein 1 (Homo sapiens, UniProt P33527). Briefly: Inhibition of ABCC1 (unknown origin)-mediated calcein-AM efflux expressed in HEK293 cells at 5 uM after 30 mins by flow cytometric analysis. In kind it is cell-based. The conditions noted are these: hek293, 0.5 h.
Multidrug resistance-associated protein 1, sequence (P33527 whole entry): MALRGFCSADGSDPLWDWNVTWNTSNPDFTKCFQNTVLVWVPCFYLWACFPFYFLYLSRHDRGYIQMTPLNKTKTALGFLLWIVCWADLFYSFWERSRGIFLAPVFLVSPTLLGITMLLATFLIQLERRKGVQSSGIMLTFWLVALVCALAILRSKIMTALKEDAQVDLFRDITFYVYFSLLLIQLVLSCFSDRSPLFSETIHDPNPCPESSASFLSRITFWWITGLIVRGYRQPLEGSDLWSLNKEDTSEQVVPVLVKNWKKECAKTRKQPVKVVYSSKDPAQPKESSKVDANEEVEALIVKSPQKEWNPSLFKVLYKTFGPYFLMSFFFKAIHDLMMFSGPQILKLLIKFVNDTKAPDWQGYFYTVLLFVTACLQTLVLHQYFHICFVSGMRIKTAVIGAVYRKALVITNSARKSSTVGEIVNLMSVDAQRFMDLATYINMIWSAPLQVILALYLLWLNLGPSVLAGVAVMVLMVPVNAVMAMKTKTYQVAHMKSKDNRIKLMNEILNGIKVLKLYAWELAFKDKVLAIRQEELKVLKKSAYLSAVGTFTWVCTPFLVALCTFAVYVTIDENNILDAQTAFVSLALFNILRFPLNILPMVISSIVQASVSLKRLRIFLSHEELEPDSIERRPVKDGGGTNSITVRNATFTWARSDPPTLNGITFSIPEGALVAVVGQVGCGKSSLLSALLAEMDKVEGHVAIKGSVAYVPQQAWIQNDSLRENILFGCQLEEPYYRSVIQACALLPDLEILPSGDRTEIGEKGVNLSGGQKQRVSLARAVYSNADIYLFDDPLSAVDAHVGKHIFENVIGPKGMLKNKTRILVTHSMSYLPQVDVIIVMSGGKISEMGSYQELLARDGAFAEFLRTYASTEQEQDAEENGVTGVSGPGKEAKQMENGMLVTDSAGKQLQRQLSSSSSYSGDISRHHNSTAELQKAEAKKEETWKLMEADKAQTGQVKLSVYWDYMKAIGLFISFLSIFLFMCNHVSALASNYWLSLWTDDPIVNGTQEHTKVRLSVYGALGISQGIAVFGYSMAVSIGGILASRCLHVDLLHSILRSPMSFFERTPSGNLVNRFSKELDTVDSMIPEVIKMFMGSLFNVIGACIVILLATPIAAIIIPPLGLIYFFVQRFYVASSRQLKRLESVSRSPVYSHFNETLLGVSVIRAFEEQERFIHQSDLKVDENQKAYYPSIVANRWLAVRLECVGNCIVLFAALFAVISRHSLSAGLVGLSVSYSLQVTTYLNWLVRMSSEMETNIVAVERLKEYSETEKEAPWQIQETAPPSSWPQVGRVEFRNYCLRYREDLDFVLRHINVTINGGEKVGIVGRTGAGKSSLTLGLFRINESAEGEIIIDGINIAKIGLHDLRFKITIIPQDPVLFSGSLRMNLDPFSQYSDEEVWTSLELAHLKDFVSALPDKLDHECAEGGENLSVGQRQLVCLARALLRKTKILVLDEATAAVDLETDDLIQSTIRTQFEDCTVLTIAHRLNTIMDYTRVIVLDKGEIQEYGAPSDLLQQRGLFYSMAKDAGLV
For data set [7], the target named is ATP-dependent translocase ABCB1 (Homo sapiens, UniProt P08183). As to the kind of experiment: Inhibition of ABCB1 (unknown origin)-mediated rhodamine 123 efflux expressed in mouse NIH/3T3 cells at 5 uM after 30 mins by flow cytometric analysis. Type of data set: cell-based. The conditions noted are these: nih/3t3, 0.5 h.
ATP-dependent translocase ABCB1, sequence (P08183 whole entry): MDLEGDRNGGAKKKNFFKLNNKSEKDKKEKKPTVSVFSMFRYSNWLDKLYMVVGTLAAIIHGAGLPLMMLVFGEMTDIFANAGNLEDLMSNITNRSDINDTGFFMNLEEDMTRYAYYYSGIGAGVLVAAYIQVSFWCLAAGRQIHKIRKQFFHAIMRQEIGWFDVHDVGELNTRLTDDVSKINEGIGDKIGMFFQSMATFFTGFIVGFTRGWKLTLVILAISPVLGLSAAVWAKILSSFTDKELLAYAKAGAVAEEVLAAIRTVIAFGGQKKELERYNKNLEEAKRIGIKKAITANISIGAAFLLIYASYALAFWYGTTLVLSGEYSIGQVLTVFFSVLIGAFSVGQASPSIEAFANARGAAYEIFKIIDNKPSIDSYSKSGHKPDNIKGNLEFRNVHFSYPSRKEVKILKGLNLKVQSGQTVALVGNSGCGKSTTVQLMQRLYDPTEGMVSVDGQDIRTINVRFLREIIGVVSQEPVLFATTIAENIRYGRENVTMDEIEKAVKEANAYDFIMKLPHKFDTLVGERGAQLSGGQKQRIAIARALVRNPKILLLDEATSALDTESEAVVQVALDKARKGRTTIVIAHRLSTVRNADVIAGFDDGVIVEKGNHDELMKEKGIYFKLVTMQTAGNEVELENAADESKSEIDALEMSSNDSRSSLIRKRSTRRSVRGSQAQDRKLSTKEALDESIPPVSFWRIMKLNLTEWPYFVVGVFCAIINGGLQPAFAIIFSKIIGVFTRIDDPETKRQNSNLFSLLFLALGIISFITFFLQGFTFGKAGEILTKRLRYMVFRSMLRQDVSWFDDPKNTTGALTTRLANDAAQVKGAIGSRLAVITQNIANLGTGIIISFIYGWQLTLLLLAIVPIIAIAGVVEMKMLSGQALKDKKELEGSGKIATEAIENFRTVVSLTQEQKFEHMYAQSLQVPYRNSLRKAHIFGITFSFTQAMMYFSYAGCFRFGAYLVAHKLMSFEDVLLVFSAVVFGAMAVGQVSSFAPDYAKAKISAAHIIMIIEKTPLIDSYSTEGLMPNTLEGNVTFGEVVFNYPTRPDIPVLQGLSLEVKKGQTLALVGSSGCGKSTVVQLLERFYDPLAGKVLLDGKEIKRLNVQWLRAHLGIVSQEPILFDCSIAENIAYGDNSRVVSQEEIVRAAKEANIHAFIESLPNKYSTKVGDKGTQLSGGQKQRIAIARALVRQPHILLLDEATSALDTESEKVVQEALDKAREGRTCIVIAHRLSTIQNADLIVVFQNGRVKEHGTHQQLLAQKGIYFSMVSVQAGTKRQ
Data set [8] addresses T1, Broad substrate specificity ATP-binding cassette transporter ABCG2. Briefly: Binding affinity to ABCG2 (unknown origin) expressed in HEK293 cells assessed as modulation of 5D3 binding at 2 uM after 45 mins by flow cytometric analysis relative to Ko143. Type of data set: cell-based. The following applies: hek293, 0.75 h. An outline of the steps: (§3)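 5D3 shift assay on ABCG2-transfected HEK293 cells (0.5 × 10^6 cells/tube) in PBS with 0.5% BSA. Compound at 2 or 5 μM plus 5D3 anti-ABCG2 antibody or isotype control (1 μg/mL), 45 min at 37 °C. Anti-mouse Alexa Fluor 488 secondary (3 μg/mL), 30 min at 37 °C. Binding read by flow cytometry, expressed relative to 2 μM Ko143 (100%). Mean ± SD of ≥3 independent experiments.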

The target of data set [9] is T2, ABCG2. Briefly: Inhibition of ABCG2 (unknown origin)-mediated mitoxantrone efflux expressed in HEK293 cells at 5 to 10 uM after 30 mins by flow cytometric analysis relative to control. In kind it is cell-based. The conditions noted are these: HEK293 cells expressing ABCG2, probe mitoxantrone, read-out: Imax.
Data set [10] concerns the target T1, Broad substrate specificity ATP-binding cassette transporter ABCG2. Briefly: Inhibition of human ABCG2 ATPase activity expressed in Sf9 insect cell membranes at 2 uM after 30 mins by colorimetric analysis relative to basal control in presence of sodium orthovanadate. The following applies: sf9, 0.5 h. An outline of the steps:
as §1

The target of data set [11] is T2, ABCG2. Briefly: Inhibition of ABCG2 in mitoxantrone-selected human H460 cells assessed as reversal of mitoxantrone-resistance at 0.2 uM after 72 hrs by MTT assay relative to control. The following applies: probe mitoxantrone. In kind it is cell-based. For orientation: Tetrazolium dyes change colour on reduction, which living cells bring about.
Data set [12] concerns the target T2, ABCG2. As to the kind of experiment: Inhibition of ABCG2 in mitoxantrone-selected human H460 cells assessed as reversal of mitoxantrone-resistance at 1 uM after 72 hrs by MTT assay relative to control. The following applies: probe mitoxantrone. In kind it is cell-based.
Data set [13] deals with T1, Broad substrate specificity ATP-binding cassette transporter ABCG2. As to the kind of experiment: Inhibition of ABCG2 (unknown origin)-mediated BODIPY-prazosin efflux expressed in HEK293 cells at 1 to 5 uM after 30 mins by flow cytometric analysis. In kind it is cell-based. The conditions noted are these: hek293, 0.5 h. In outline: as §2
For data set [14], the target named is T2, ABCG2. As to the kind of experiment: Inhibition of ABCG2-mediated mitoxantrone efflux in mitoxantrone-selected human H460 cells at 5 to 10 uM after 30 mins by flow cytometric analysis relative to control. In kind it is cell-based. The following applies: probe mitoxantrone, read-out: Imax.
The target of data set [15] is T1, Broad substrate specificity ATP-binding cassette transporter ABCG2. As to the kind of experiment: Binding affinity to ABCG2 (unknown origin) expressed in HEK293 cells assessed as modulation of 5D3 binding at 5 uM after 45 mins by flow cytometric analysis relative to Ko143. In kind it is cell-based. The conditions noted are these: hek293, 0.75 h. An outline of the steps:
as §3

Data set [16] shares this target. As to the kind of experiment: Stimulation of human ABCG2 ATPase activity expressed in Sf9 insect cell membranes at 2 uM after 30 mins by colorimetric analysis relative to basal control in presence of sodium orthovanadate. The conditions noted are these: sf9, 0.5 h.
For data set [17] the target is unchanged. Briefly: […] expressed in Sf9 insect cell membranes at 20 uM after 30 mins by colorimetric analysis relative to basal control in presence of sodium orthovanadate. The conditions noted are these: sf9, 0.5 h. In outline: as §1

As for `Cc1cn(-c2cc(NC(=O)c3ccc(C)c(Nc4nccc(-c5cccnc5)n4)c3)cc(C(F)(F)F)c2)cn1` [NILOTINIB], the “fold change (FC)” value in [1] is reported as 3.2.

One may read the EC50 as the concentration at which the effect is half-maximal. The term IC50 denotes the concentration at which inhibition is half-maximal. For orientation: inhibition means how much of the control response was suppressed. In the case of `Cn1cc(CCNC(=O)c2cc(=O)c3c(OCc4ccc(Br)cc4)cccc3o2)c2ccccc21`, the figures for the EC50 in data set [2] and in data set [5] were 0.22 µM and 0.3 µM, respectively. For the same compound, in data set [3], the IC50 amounted to 1.1 µM. The “inhibition (INH)” value in data set [3] is “Dose-dependent effect”; in data set [6], “Not Active”; in [7] it was “Not Active”; in data set [10], “Active”; in data set [13] it was “Active”. The values for the Emax at 0.5 h in data set [4], in [9] and in data set [14] were 80%, 85% and 102%, respectively. Further, the results for the Activity in [8] and in [15] were 88.7% and 98%, respectively. Moreover, in data set [11], the inhibition at 72 h, 0.2 µM is > 4%. For the same compound, the inhibition at 72 h, 1 µM in data set [12] is > 61%.

As to `O=c1c(O)c(-c2ccc(O)c(O)c2)oc2cc(O)cc(O)c12` [QUERCETIN], in data set [16], the “fold change (FC)” value is 4.1.

For `COc1ccc2c(CCNC(=O)c3cc(=O)c4c(OCc5ccc(Br)cc5)cccc4o3)c[nH]c2c1`, the EC50 in data set [2] was 0.08 µM; in data set [5] it was 0.1 µM. In addition, in data set [3], the IC50 turned out to be 0.29 µM. The “inhibition (INH)” value is given as “Dose-dependent effect” in data set [3]; “Not Active” in data set [6]; “Not Active” in data set [7]; “Active” in data set [10]; “Active” in data set [13]. The Emax at 0.5 h in data set [4] was 80%; in data set [9], 97%; in [14], 89%. Also, the results for the Activity in data set [8] and in [15] were 96.4% and 101%, respectively. The inhibition at 72 h, 0.2 µM in data set [11] is > 50%. Further, in data set [12], the inhibition at 72 h, 1 µM is > 72%.

Consider `COc1ccc2[nH]cc(CCNC(=O)c3cc(=O)c4ccc(OCc5ccc(Br)cc5)cc4o3)c2c1`, for which the EC50 in data set [2] turned out to be 1.54 µM; in [5] it was 1.27 µM. Further, in data set [3], the IC50 was found to be 0.01 µM. Also, the “inhibition (INH)” value in [3] is listed as “Dose-dependent effect”. The Activity is listed as 64.6% in [8] and 90.1% in data set [15]. Moreover, the Emax at 0.5 h in data set [9] was 80%; in data set [14] it was 93%. In addition, in [16], the “fold change (FC)” value is 2.1.

`COc1cc2nc(N3CCN(C(=O)c4ccco4)CC3)nc(N)c2cc1OC` [PRAZOSIN]: the “fold change (FC)” value in data set [17] is listed as 2.4.

Turning to `COc1ccc2[nH]cc(CCNC(=O)c3cc(=O)c4c(OCc5ccc(Br)cc5)cccc4o3)c2c1`, the figures for the EC50 in data set [2] and in data set [5] were 0.05 µM and 0.13 µM, respectively. Also, in data set [3], the IC50 was found to be 0.38 µM. Moreover, the “inhibition (INH)” value in [3] is recorded as “Dose-dependent effect”; in data set [6], “Not Active”; in [7] it was “Not Active”; in data set [10] it was “Active”; in [13], “Active”. In addition, the Emax at 0.5 h in data set [4] amounted to 80%; in data set [9] it was 98%; in [14], 107%. Further, the results for the Activity in data set [8] and in data set [15] were 100.5% and 103.5%, respectively.
